High-throughput results (PubChem)
H9c2 TAG inh = reduces triacylglycerol accumulation in H9c2 cells. inhibition, % at 12.5 µM. hit rate 0.66% among 230,000. Nile Red lipid (TAG) fluorescence; cells loaded with 200 µM oleic acid;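 active = pattern-corrected inhibition of lipid staining of at least 50% with the nuclear-stain viability signal not falling by more than 50%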;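 also: 0% = DMSO wells and 100% = triacsin C control wells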
APJ ag = activates the human apelin receptor APJ; CHO-K1 APJ PathHunter beta-arrestin, luminescence; 0% DMSO wells, 100% apelin; hit rate 0.11% among 330,000; activation, % at 20 µM;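 active = activation more than six SD over the plate average, tested at 20 µM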;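 also: 0% = DMSO alone and 100% = apelin-13 at 10 nM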
Target sequence (P35414 whole entry, looked up): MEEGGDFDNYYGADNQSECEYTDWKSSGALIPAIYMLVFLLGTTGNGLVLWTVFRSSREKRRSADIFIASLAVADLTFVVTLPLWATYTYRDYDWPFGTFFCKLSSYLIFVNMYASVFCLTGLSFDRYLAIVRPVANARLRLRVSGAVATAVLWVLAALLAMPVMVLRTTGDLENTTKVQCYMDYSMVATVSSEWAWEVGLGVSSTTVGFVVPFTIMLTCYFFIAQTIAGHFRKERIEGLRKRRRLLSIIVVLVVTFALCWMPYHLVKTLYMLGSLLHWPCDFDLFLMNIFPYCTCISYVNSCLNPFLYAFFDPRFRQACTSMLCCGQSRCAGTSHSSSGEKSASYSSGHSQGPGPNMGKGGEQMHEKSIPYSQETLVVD
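Material: engineered CHO-K1 APJ arrestin reporter cells; amount: 1000 CHO-K1 reporter cells seeded per well; incubation: compound stimulation 90 min at 25 °C, detection 60 min; signal: luminescent beta-gal fragment complementation, chemiluminescent substrate; read-out basis: APJ agonist activity; controls: DMSO-only wells as negative, 10 nM Apelin-13 as positive control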
EBI2 antag = antagonists of human EBI2 receptor; EBI2 beta-arrestin recruitment, luminescence, 7a,25-OHC stimulated; inhibition, % at 5 µM; hit rate 0.81% among 360,000; in the data active = inhibition above about 38%;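 also: enzyme fragment complementation signal reports receptor beta-arrestin coupling in cells; 0% = agonist plus DMSO wells and 100% = wells without agonist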
APJ antag = antagonists of human APJ apelin receptor | CHO-K1 APJ beta-arrestin complementation, luminescence | inhibition, % at 20 µM | hit rate 0.32% among 330,000 | AID 2521;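 active = inhibition above about 40% at 20 µM, limit read from the data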;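 also: cells challenged with 10 nM apelin-13 agonist together with compound; plate controls were apelin-13 plus DMSO wells for no effect and DMSO wells lacking apelin-13 for full effect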
CCR6 antagonist = antagonists of human CCR6 receptor; inhibition, % at 20 µM; CHO-K1 CCR6 PathHunter beta-arrestin, luminescence, CCL20-stimulated; AID 493098; P51684; hit rate 0.49% among 340,000;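 active = compounds whose inhibition of the agonist-driven luminescence signal at 20 µM reaches about 50%, limit read from the data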;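 also: cells stimulated with CCL20 at 14 nM final; plate controls were DMSO with CCL20 for no effect and DMSO without agonist for full effect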
CXCR6 inh = blocks human CXCR6 beta-arrestin recruitment; hit rate 0.36% among 360,000; inhibition, % at 20 µM; O00574; CHO-K1 PathHunter CXCR6 beta-arrestin, luminescence; AID 602244; in the data active = inhibition above about 34%, passing the limit was not always enough;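 also: antagonist mode with CXCL16 agonist at 10 nM final; 0% = 10 nM CXCL16 with DMSO and 100% = unstimulated wells without agonist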
Active calls of the source: *; x = no result given; ! = not confirmed by another sample. This is a sample that favours compounds with a hit; in the whole collection about 1.9% have one here.

SMILES	H9c2 TAG inh	APJ ag	EBI2 antag	APJ antag	CCR6 antagonist	CXCR6 inh
CN(c1ccccc1)S(=O)(=O)c1cccc(C(=O)NCCc2c[nH]c3ccccc23)c1	7	0	48*	9	22	-9
COc1cc(C=C2C(=O)c3ccccc3C2=O)cc(OC)c1OC	-24	-2	-10	17	7	20
CCOP(=O)(OCC)C(C#N)=C1SCN(c2ccc(Cl)cc2)CS1	-10	-1	2	20	82*	28
C=CS(=O)(=O)c1c2cc(OC)ccc2nc2ccc(OC)cc12	15	x	0	x	78*	48*
CC1(C)CC2CC(C)(CN2C(=O)COC(=O)c2ccccc2C(F)(F)F)C1 (centres undefined)	-17	-6	11	10	3	-4
Cc1ccc(O)c(N=Nc2nccs2)c1	0	-9	6	-31	x	52*
CCCCn1c(N)c(C(=S)NC(=O)CC(C)C)c(=O)n(C)c1=O	x	x	1	x	x	48*
CCOc1ccc2nc(NC(=O)c3ccccn3)sc2c1	51*	-9	60*	79*	79*	58*
O=C1/C(=C/c2ccc(N3CCOCC3)o2)SC(=Nc2ccccc2)N1CCc1c[nH]c2ccccc12	x	4	83*	-8	15	5
Cc1cc(C)c(S(=O)(=O)N(CC(=O)O)CC(=O)O)c(C)c1	-6	-1	-4	1	-12	-2
Nc1c(C(=O)Nc2cccc(F)c2)nnn1-c1ccc2c(c1)OCCO2	x	2	1	-2	8	0
O=c1nc2s/c(=C\c3ccc(-c4ccccc4[N+](=O)[O-])o3)c(=O)n2nc1-c1ccccc1	x	x	-6	x	58*	0
Cc1sc2nc(C3CC3)nc(N3CCN(C(=O)c4ccc(F)cc4)CC3)c2c1C	x	0	34	7	10	11
O=C(NNc1ncc(C(F)(F)F)cc1Cl)c1ccc(Cl)c(Cl)c1	7	-5	-1	13	22	-4
CCOC(=O)N=Nc1c2ccccc2c2nc3no[nH]c3nc12	x	-4	-5	13	46	36*
CC1NC(=O)c2cccnc2-n2c1nc1ccccc1c2=O (centres undefined)	7	x	-9	x	x	-5
CC1(C)C2CC=C(/C=N/NC(=S)Nc3cccnc3)C1C2 (centres undefined)	-2	-4	-8	28	14	-1
COc1ccccc1N1CCN(C(=O)[C@@H]2CCCN2C2=NS(=O)(=O)c3ccccc32)CC1	-1	x	3	x	x	-10
COc1ccc(-c2csc(NC(C)c3nc4cc(C(F)(F)F)ccc4n3CCOCCO)n2)cc1 (centres undefined)	17	-1	15	-20	3	4
Cc1ccc(NC(=O)CSc2n[nH]c(-c3cccnc3)n2)c(Br)c1	x	4	-5	-19	15	4
CCO[C@@H]1OC(C(=O)N2CCN(Cc3ccc4c(c3)OCO4)CC2)=C[C@H](c2ccc(Br)cc2)[C@H]1CCCO	-5	-12	29	-3	51*	36
CCCCCCSc1cccc(-c2nc3ccc(Cl)cn3c2NCc2ccccc2)c1	-23	-4	15	-8	24	11
CSc1ccc(CN2CCC2(C)C(=O)NC2CCN(Cc3ccccc3)CC2)cc1 (centres undefined)	1	x	0	x	x	-3
C[N+](C)(CC#Cc1ccccc1)CC(=O)c1ccc(Cl)cc1	x	-8	-3	42*	20	8
CC(C)(C)N(Cc1ccc2c(c1)OCO2)C(=O)/C=C\S(=O)c1ccccc1 (centres undefined)	83*	x	10	x	6	-6
SMILES	H9c2 TAG inh	APJ ag	EBI2 antag	APJ antag	CCR6 antagonist	CXCR6 inh
c1ccc2[nH]c(NN=C3CCCCCC3)nc2c1	6	1	6	7	14	-1
CCOC(=O)COc1ccc(Br)cc1/C=C1\SC(N)=NC1=O	-2	-3	-5	-2	17	-12
Cc1cccc(C)c1NC(=O)c1nc(S(=O)(=O)Cc2ccccc2)ncc1Cl	x	-8	30	-4	55*	54*
CN1/C(=C\C(=O)c2cccnc2)C(C)(C)c2ccccc21	-12	1	-19	6	-12	-2
COc1ccc(CCNc2c3ccccc3nc3ccccc23)cc1OC	55*	-1	-6	37	25	8
Cc1ccccc1S(=O)(=O)N(C)C[C@@H]1OCc2cn(nn2)CCCC(=O)N([C@H](C)CO)C[C@H]1C	2	x	-11	x	x	-3
O=C(c1ccccc1)N1CCN(c2ncnc3c2cnn3-c2ccccc2)CC1	5	7	-5	12	3	-6
COc1ccc(NC(=O)C2CCCN2C(=O)Nc2ccccc2)cc1OC (centres undefined)	2	-8	-8	-1	1	-4
COc1cc(/C=C2/SC(=Nc3ccc(O)cc3)NC2=O)ccc1O	59*	3	0	8	19	12
COc1cc(C=C2C(=O)c3ccccc3C2=O)ccc1O	13	-8	5	61*	26	17
CC(=O)n1cc(N(C(=O)CCl)c2ccccc2)c2ccccc21	65*	4	-18	0	-6	0
C#CCOCCOCCOCCNc1nc(N2CCN(C(=O)CCCCCCCCCCNC(=O)[C@H]([C@@H](C)CC)n3cc(CCCCN=C(N)N)nn3)CC2)nc(N2CCN(C(=O)CCCCCCCCCCNC(=O)[C@H](CCCCN)n3cc(C[C@@H](C)CC)nn3)CC2)n1	x	59*	x	31	x	x
COc1cccc(/C=N/Nc2nc(Nc3ccccc3)nc(-n3nc(C)cc3C)n2)c1O	128	-9	66*	18	67*	57*
Cc1cc(C)c2nc(SCC(=O)N3CC(=O)Nc4ccccc43)c(C#N)cc2c1	54*	-1	49*	-27	-2	8
CCC(C)N(C(=O)CSc1nnc(NC(C)C)s1)C1CCS(=O)(=O)C1 (centres undefined)	6	-6	-14	13	4	-11
O=C(C1=C[C@H](c2csc3ccccc23)C[C@H](OCc2ccc(CO)cc2)O1)N1CCN(Cc2ccc3c(c2)OCO3)CC1	2	-1	51*	-4	11	7
CN1CCCCCC1=Nc1ccc([N+](=O)[O-])cc1	-9	0	-12	-2	5	0
O=C(CCl)N=c1sccn1Cc1ccc(Cl)cc1Cl	59*	-2	-10	22	11	-1
O=C(CSc1nc(Nc2ccccc2)nc(N2CCOCC2)n1)N1CCc2ccccc21	x	-3	6	0	-15	12
CN(C)CCCN(C(=O)CCc1ccccc1)c1nc2ccc(Br)cc2s1	98*	5	-16	11	53*	-5
CCCCCCSc1cc(-c2nc3ccc(C)cn3c2NCCCC)ccc1OC	18	1	32	21	12	13
CCC1(C2=CCCCC2)C(=O)NC(=S)N=C1N (centres undefined)	3	x	-10	x	0	-1
Cc1ccccc1C(=O)Nc1cccc(C(=O)N/N=C/c2cc(Cl)cc([N+](=O)[O-])c2O)c1	12	-8	8	27	71*	34
CCOc1ccccc1NC(=O)Cn1c(=O)n(-c2ccccc2)c(=O)c2oc3ccccc3c21	x	-3	1	9	14	8
CCOC(=O)C1CCCN(C(=O)/C=C/c2ccc([N+](=O)[O-])cc2)C1 (centres undefined)	9	0	9	-4	2	-5
